What was measured:
HL-60 = assay: Induction of apoptosis in human HL60 cells assessed as cell shrinkage after 24 hrs phase contrast microscopic analysis; type: functional, cell-based
Procedure, shortened: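 HL-60 cells at 0.5 × 10^6 cells/ml treated 24 h with compound at 0.2, 0.5, 1 or 5 (DMSO vehicle). Treated and control cells photographed under a phase contrast microscope at 20× and scored for morphology.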

[1] = Aqueous solubility of the compound at pH 7; type: physicochemical
[2] = Cytotoxicity against human MIAPaCa2 cells assessed as cell growth inhibition at 1 uM after 48 hrs by MTT assay; type: functional; conditions: MIA PaCa-2, 48 h, read-out: GI
Procedure, shortened: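 Adherent lines at 70–75% confluence, grown at 37 °C in 5% CO2 with 10% FCS. Exposed 48 h to compound in DMSO (vehicle <0.2% v/v). MTT dye added 3 h before termination; formazan dissolved in DMSO, OD 570 nm with 620 nm reference. Growth inhibition expressed as % of untreated; IC50 taken from the dose series.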

[3] = Cell cycle arrest in human HL60 cells assessed as accumulation at subG0 phase at 1 uM after 24 hrs by propidium iodide-DNA fluorescence based FACS analysis (reference value: 5 %); type: functional; conditions: HL-60
Procedure, shortened: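 HL-60 cells seeded at 0.5 × 10^6 cells/ml, exposed 24 h to compound (DMSO vehicle, <0.2% v/v). Pelleted at 400×g, PBS-washed, fixed in 70% ethanol at 4 °C overnight. RNase A treatment at 37 °C for 1.30 h, then propidium iodide staining for 20 min. Flow cytometry on 10,000 events, FL2-A vs FL2-W; subG0 (apoptotic) and phase populations gated.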

SMILES | Activity (HL-60) | solubility [1] [µg/mL] | inhibition of growth at 1 µM [2] [%] | Activity [3] [%]
C[C@H]1[C@@H](OCCOc2ccc(/C=C/C(=O)c3ccc(O)cc3)cc2)O[C@@H]2O[C@@]3(C)CC[C@H]4[C@H](C)CC[C@@H]1[C@@]24OO3 | Dose-dependent effect | > 100 | 9.1 | 
C[C@H]1[C@@H](OCCOc2cccc(C(=O)/C=C/c3ccc(O)cc3)c2)O[C@@H]2O[C@@]3(C)CC[C@H]4[C@H](C)CC[C@@H]1[C@@]24OO3 | Dose-dependent effect | > 100 | 13 | 65

— ChEMBL document CHEMBL3865799, “Synthesis of a series of novel dihydroartemisinin monomers and dimers containing chalcone as a linker and their anticancer activity” (Eur J Med Chem, 2016)
